Source: paper PMC3149845 (The Journal of neuroscience : the official journal of the …, 2011)

What was measured:
hTas1R2/smTas1R3 = biological target: T1, hTas1R2/smTas1R3 (Homo sapiens, UniProt Q8TE23); assay: Ca2+ mobilization, mismatched receptor; format: cell-based, human/squirrel monkey; conditions: aspartame 10mM, neotame 1mM, sucralose 2 mM, D-tryptophan 5mM, sucrose 150mM; vs control / wild type human receptor
T1 sequence (Q8TE23 20-839): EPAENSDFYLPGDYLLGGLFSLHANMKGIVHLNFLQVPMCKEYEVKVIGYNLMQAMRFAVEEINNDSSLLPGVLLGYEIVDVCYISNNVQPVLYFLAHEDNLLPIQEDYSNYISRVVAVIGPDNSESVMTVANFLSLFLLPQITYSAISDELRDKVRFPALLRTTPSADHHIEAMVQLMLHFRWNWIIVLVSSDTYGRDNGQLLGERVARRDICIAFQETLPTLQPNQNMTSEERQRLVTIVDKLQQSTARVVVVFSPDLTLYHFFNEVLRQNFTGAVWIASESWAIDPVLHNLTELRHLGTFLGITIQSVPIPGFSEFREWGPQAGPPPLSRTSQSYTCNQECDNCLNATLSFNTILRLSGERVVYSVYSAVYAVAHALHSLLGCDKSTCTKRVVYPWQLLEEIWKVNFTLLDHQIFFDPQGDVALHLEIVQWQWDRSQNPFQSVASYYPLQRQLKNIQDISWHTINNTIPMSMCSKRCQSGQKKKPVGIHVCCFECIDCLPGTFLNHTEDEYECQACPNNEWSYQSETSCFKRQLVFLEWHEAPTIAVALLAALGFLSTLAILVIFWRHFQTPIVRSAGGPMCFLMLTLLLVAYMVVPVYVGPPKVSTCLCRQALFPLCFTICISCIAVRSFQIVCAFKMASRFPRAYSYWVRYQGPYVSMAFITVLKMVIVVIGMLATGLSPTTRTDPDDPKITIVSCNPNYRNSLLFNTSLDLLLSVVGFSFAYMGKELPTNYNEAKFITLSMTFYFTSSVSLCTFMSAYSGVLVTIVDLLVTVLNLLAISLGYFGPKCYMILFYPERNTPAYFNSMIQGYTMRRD
In short: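 Transfected HEK293E cells (50,000/well; 0.06 μg Tas1R plasmid and 0.06 μg Gα16-gust44 per well) were medium-changed at 20 h, then loaded after 24 h with 3 μM Fluo-4 AM in HBSS/20 mM HEPES for 1 h. Tastant added 30 s into scan; fluorescence (ex 488/em 525 nm) read every 2 s for 150 s. ΔF/F normalized to the hTas1R2/hTas1R3 sucralose response; three independent experiments; unpaired t test.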

smTas1R2/hTas1R3 = biological target: T2, smTas1R2/hTas1R3 (Saimiri sciureus, UniProt A3QP08); assay: Ca2+ mobilization, mismatched receptor; format: cell-based, human/squirrel monkey; conditions: aspartame 10mM, neotame 1mM, sucralose 2 mM, D-tryptophan 5mM, sucrose 150mM
T2 sequence (A3QP08 20-834): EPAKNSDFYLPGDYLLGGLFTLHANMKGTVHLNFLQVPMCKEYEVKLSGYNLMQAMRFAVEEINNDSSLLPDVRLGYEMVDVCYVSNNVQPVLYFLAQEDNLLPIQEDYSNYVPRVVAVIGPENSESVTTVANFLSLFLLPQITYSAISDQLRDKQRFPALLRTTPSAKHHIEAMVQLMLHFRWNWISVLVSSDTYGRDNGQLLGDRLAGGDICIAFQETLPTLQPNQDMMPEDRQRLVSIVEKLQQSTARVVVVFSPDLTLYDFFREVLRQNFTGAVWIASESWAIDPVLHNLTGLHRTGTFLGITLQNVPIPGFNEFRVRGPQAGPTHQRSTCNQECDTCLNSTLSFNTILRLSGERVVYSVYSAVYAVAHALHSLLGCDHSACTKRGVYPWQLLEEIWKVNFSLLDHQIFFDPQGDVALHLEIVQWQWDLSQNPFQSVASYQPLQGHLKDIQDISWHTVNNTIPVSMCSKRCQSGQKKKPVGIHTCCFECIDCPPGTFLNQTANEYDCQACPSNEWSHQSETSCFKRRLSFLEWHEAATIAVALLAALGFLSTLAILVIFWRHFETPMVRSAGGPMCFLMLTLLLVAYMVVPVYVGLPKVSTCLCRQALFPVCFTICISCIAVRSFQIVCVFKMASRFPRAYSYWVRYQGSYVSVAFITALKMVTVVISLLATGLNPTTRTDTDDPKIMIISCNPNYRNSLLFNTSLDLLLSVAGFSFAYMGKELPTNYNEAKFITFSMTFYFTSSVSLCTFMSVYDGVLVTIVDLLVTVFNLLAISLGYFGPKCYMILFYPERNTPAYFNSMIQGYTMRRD
T2 sequence (Q7RTX0 21-852 partner): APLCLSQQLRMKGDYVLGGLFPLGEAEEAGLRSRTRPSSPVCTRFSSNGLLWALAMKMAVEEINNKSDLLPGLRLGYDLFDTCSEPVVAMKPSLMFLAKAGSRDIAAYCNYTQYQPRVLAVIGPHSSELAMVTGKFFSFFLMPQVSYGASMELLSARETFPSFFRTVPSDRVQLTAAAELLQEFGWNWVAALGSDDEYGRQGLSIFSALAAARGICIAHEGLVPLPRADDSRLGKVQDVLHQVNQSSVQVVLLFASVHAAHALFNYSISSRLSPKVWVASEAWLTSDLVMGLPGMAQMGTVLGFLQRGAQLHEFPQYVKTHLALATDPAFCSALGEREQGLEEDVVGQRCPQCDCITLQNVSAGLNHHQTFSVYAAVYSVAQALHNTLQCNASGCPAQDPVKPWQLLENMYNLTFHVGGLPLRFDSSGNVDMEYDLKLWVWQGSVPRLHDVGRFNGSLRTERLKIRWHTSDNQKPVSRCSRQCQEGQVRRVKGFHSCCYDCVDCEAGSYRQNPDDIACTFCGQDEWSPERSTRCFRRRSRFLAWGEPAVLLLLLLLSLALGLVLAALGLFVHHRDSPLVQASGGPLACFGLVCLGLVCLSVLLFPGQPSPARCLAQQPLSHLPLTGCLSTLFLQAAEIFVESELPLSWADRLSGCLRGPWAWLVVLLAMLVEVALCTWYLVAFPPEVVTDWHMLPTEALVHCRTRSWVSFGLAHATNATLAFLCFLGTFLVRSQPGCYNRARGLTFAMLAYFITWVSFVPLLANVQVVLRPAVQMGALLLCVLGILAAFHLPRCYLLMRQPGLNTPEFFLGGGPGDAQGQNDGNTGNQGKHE
In short: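 HEK293E cells grown at 37°C in Opti-MEM with 5% FBS and seeded at 50,000/well. Cells co-lipofected with Tas1R plasmids and Gα16-gust44 (0.06 μg each per well); medium changed at 20 h, assayed 24 h later. Cells loaded 1 h with Fluo-4 AM in HEPES-buffered HBSS. Tastant added at 30 s; fluorescence (ex 488/em 525 nm) read every 2 s for 150 s more. ΔF/F normalised to human receptor maximal sucralose response; mean ± SEM, three independent experiments.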

Compound	calcium response to sweetener (hTas1R2/smTas1R3)	calcium response to sweetener (smTas1R2/hTas1R3)
OC[C@H]1O[C@@](CO)(O[C@H]2O[C@H](CO)[C@@H](O)[C@H](O)[C@H]2O)[C@@H](O)[C@@H]1O [sucrose]	reduced responses	remained intact or reduced
N[C@H](Cc1c[nH]c2ccccc12)C(=O)O [D-tryptophan]	reduced responses	remained intact or reduced
